Experimental data taken from ChEMBL document CHEMBL1255219, “Discovery of a β-d-2'-deoxy-2'-α-fluoro-2'-β-C-methyluridine nucleotide prodrug (PSI-7977) for the treatment of hepatitis C virus” (J Med Chem, 2010).

What was measured:
[1] = Cytotoxicity against HuH7 cells at 100 uM; format: cell-based; conditions: human, huh-7, 100 µM
Outline: (§1)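 Huh7, HepG2 and BxPC3 cells at 2 × 10^3 per well, CEM at 5 × 10^3 per well. Compound serially diluted from 100 μM, 8 days at 37 °C. MTS added for 2 h, absorbance read at 490 nm with medium-only blanks. CC50 taken relative to untreated cells.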

[2] = test system: Rattus norvegicus; assay: Toxicity in rat assessed as change in macroscopic pathology at 50 to 1800 mg/kg, po after 14 days; format: organism-based; design: dose 50-1800 mg/kg, route oral; conditions: in vivo, 336 h
Outline: (§2)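 Rats (CD SD, 4–5 weeks, 76–100 g) given a single oral dose of 50, 300 or 1800 mg/kg, or vehicle (30% PEG400/30% Tween 20/20% corn oil/20% water). Observed daily for 14 days with daily body weights. Necropsy on day 15 with macroscopic examination and liver and paired kidney weights.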

[3] = test system: HepG2; assay: Cytotoxicity against human HepG2 cells at 100 uM; format: cell-based; conditions: hepg2, 100 µM; outline: as §1
[4] = Half life in human liver S9 fraction at 100 uM; format: ADME, subcellular
Outline: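 Compound at 100 μM in 50 mM K2HPO4 pH 7.4 with 5 mM MgCl2. Started with 4 mg/mL human liver S9 at 37 °C. Samples at 0–24 h quenched with acetonitrile. Parent remaining measured by LC/MS/MS peak area relative to 0 h, and half-life calculated.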

[5] = Half life in simulated gastric fluid at pH 1.2 at 50 ug/mL; format: physicochemical
Outline: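 Compound at 50 μg/mL in simulated gastric fluid (pH 1.2) or simulated intestinal fluid (pH 7.5), 37 °C, 20 h. Injected by reverse-phase HPLC every 2 h, peak area at 260 nm. Percent parent remaining relative to 0 h, giving half-life.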

[6] = test system: Rattus norvegicus; assay: Cmax in rat liver assessed as 2'-F-2'-C-Methyluridine-5''-TP level at 50 mg/kg, po; format: ADME, organism-based; design: dose 50 mg/kg, route oral; conditions: in vivo
Outline: (§3)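 Rats given a single oral gavage dose of 50 mg/kg in 0.5% carboxymethylcellulose sodium, 5 mL/kg. Livers taken at 0.5, 1, 2, 4, 6 and 12 h after CO2 sacrifice and ice-cold saline perfusion, then snap-frozen. Homogenized in 3 volumes of cold 70% methanol with 20 mM EDTA/EGTA. Triphosphate measured by LC/MS/MS (ESI, MRM negative mode), noncompartmental analysis.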

[7] = Cytotoxicity against human myeloid progenitor cells after 14 to 16 days
[8] = Half life in simulated intestinal fluid of pH 7.5 at 50 ug/mL; format: physicochemical
Outline: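 Compound at 50 μg/mL in simulated gastric fluid (pH 1.2) or simulated intestinal fluid (pH 7.5), 37 °C, 20 h. Injected by reverse-phase HPLC every 2 h, peak area at 260 nm.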

[9] = test system: Rattus norvegicus; assay: AUC (0 to infinity) in rat liver assessed as 2'-F-2'-C-Methyluridine-5''-TP level at 50 mg/kg, po; format: ADME, organism-based; design: time infinity, dose 50 mg/kg, route oral; conditions: in vivo; outline: as §3
[10] = Cytotoxicity against human BxPC3 cells at 100 uM; format: cell-based; conditions: bxpc-3, 100 µM; outline: as §1
[11] = test system: Rattus norvegicus; assay: Tmax in rat liver assessed as 2'-F-2'-C-Methyluridine-5''-TP level at 50 mg/kg, po; format: ADME, organism-based; design: dose 50 mg/kg, route oral; conditions: in vivo; outline: as §3
[12] = Cmax in cynomolgus monkey plasma at 50 mg/kg, po qd for 4 days; format: ADME, organism-based, Macaca fascicularis; design: dose 50 mg/kg, route oral
Outline: (§4)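 Oral gavage (dog gastric, monkey nasogastric), 50 mg/kg in 20% w/v hydroxypropyl-β-cyclodextrin in water, 2.5 mL/kg, once daily for 4 consecutive days. Blood sampled into K2EDTA at 1, 2, 4, 6, 12 and 24 h postdose on day 3. Prodrug in plasma quantified by LC/MS/MS, noncompartmental analysis.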

[13] = Tmax in cynomolgus monkey plasma at 50 mg/kg, po qd for 4 days; format: ADME, organism-based, Macaca fascicularis; design: dose 50 mg/kg, route oral; outline: as §4
[14] = test system: Rattus norvegicus; assay: Toxicity in rat assessed as change in kidney weight at 50 to 1800 mg/kg, po after 14 days; format: organism-based; design: dose 50-1800 mg/kg, route oral; conditions: in vivo, 336 h; outline: as §2
[15] = test system: Canis familiaris; assay: Metabolic stability in dog liver assessed as 2'-F-2'-C-Methyluridine-5''-triphosphate level at 50 mg/kg, po; format: ADME, organism-based, Canis lupus familiaris; design: dose 50 mg/kg, route oral; conditions: in vivo
Outline: (§5)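 Dogs and cynomolgus monkeys gavaged once daily with 50 mg/kg in 20% w/v hydroxypropyl-β-cyclodextrin for 4 days. At 4 h postdose on day 4, under pentobarbital, the liver was perfused with ice-cold saline via a portal cannula. Five lobe samples were snap-frozen and homogenized in 3 volumes of cold 70% methanol with 20 mM EDTA/EGTA. Prodrug and triphosphate measured by LC/MS/MS.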

[16] = test system: Rattus norvegicus; assay: AUC (0 to t) in rat liver assessed as 2'-F-2'-C-Methyluridine-5''-TP level at 50 mg/kg, po; format: ADME, organism-based; design: dose 50 mg/kg, route oral; conditions: in vivo; outline: as §3
[17] = species on record: Homo sapiens; assay: Half life in human plasma at 100 uM
[18] = test system: Hepatitis C virus; assay: Antiviral activity against HCV infected in human clone A cells assessed as inhibition of cellular rRNA replication at 50 uM; format: functional, Hepacivirus hominis
[19] = test system: Cynomolgus monkey; assay: Metabolic stability in cynomolgus monkey liver assessed as prodrug level at 50 mg/kg, po; format: ADME, organism-based, Macaca fascicularis; design: dose 50 mg/kg, route oral; conditions: in vivo; outline: as §5
[20] = test system: Rattus norvegicus; assay: Toxicity in rat assessed as change in body weight at 50 to 1800 mg/kg, po after 14 days; format: organism-based; design: dose 50-1800 mg/kg, route oral; conditions: in vivo, 336 h; outline: as §2
[21] = test system: CCRF-CEM; assay: Cytotoxicity against human CEM cells at 100 uM; format: cell-based; outline: as §1
[22] = test system: Rattus norvegicus; assay: Toxicity in rat assessed as mortality at 50 to 1800 mg/kg, po after 14 days; format: organism-based; design: dose 50-1800 mg/kg, route oral; conditions: in vivo, 336 h; outline: as §2
[23] = AUC (0 to infinity) in dog plasma at 50 mg/kg, po qd for 4 days; format: ADME, organism-based, Canis lupus familiaris; design: time infinity, dose 50 mg/kg, route oral; outline: as §4
[24] = AUC (0 to t) in dog plasma at 50 mg/kg, po qd for 4 days; format: ADME, organism-based, Canis lupus familiaris; design: dose 50 mg/kg, route oral; outline: as §4
[25] = Tmax in dog plasma at 50 mg/kg, po qd for 4 days; format: ADME, organism-based, Canis lupus familiaris; design: dose 50 mg/kg, route oral; outline: as §4
[26] = Cytotoxicity against human erythroid progenitor cells after 14 to 16 days
[27] = Permeability by PAMPA assay; format: ADME; conditions: read-out: permeability
Outline: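 PAMPA with a lecithin-in-dodecane (20 mg/mL) coated filter donor. Donor held 200 μg/mL compound in PBS pH 7.4 with 2% DMSO; acceptor held PBS with 2% DMSO. Left 24 h. Donor and acceptor concentrations measured by LC/MS/MS (MRM), and Pe calculated from concentrations, volumes, filter area and time.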

[28] = test system: Rattus norvegicus; assay: Toxicity in rat assessed as change in liver weight at 50 to 1800 mg/kg, po after 14 days; format: organism-based; design: dose 50-1800 mg/kg, route oral; conditions: in vivo, 336 h; outline: as §2
[29] = test system: Hepatitis C virus; assay: Antiviral activity against HCV infected in human clone A cells; format: functional, Hepacivirus hominis; conditions: Hepatitis C virus
Outline: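 Clone A replicon cells seeded at 1500 cells/well. Compounds serially diluted in G418-free culture medium and added, then incubated 4 days at 37 °C in 5% CO2. HCV RNA quantified by real-time RT-PCR as ΔCt relative to the mean no-drug control.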

[30] = Cmax in dog plasma at 50 mg/kg, po qd for 4 days; format: ADME, organism-based, Canis lupus familiaris; design: dose 50 mg/kg, route oral; outline: as §4
[31] = test system: Canis familiaris; assay: Metabolic stability in dog liver assessed as prodrug level at 50 mg/kg, po; format: ADME, organism-based, Canis lupus familiaris; design: dose 50 mg/kg, route oral; conditions: in vivo; outline: as §5
[32] = AUC (0 to t) in cynomolgus monkey plasma at 50 mg/kg, po qd for 4 days; format: ADME, organism-based, Macaca fascicularis; design: dose 50 mg/kg, route oral; outline: as §4
[33] = test system: Cynomolgus monkey; assay: Metabolic stability in cynomolgus monkey liver assessed as 2'-F-2'-C-Methyluridine-5''-triphosphate level at 50 mg/kg, po; format: ADME, organism-based, Macaca fascicularis; design: dose 50 mg/kg, route oral; conditions: in vivo; outline: as §5
[34] = AUC (0 to infinity) in cynomolgus monkey plasma at 50 mg/kg, po qd for 4 days; format: ADME, organism-based, Macaca fascicularis; design: time infinity, dose 50 mg/kg, route oral; outline: as §4

C[C@H](NP(=O)(OC[C@H]1O[C@@H](n2ccc(=O)[nH]c2=O)[C@](C)(F)[C@@H]1O)Oc1ccc(F)cc1)C(=O)OC1CCCCC1 (stereo partly drawn)
Activity [1]: Non-toxic
Activity [2]: Non-toxic
Activity [3]: Non-toxic
half-life at 100 µM [4]: 0.18 h
half-life at 50 ug/mL [5]: 20 h
Cmax [6]: 716 ng/g
IC50 [7]: 30 µM
half-life at 50 ug/mL [8]: > 20 h
AUC [9]: 9888 ng·h/g
Activity [10]: Non-toxic
Tmax [11]: 4 h
Cmax [12]: 1.8 ng/mL
Tmax [13]: 6 h
Activity [14]: Non-toxic
Drug uptake [15]: 476 ng/g
AUC [16]: 8937 ng·h/g
half-life at 100 µM [17]: > 24 h
inhibition at 50 µM [18]: 52.1%
Drug uptake [19]: 13 ng/g
Activity [20]: Non-toxic
Activity [21]: Non-toxic
Activity [22]: Non-toxic
AUC(0-inf) [23]: 62 ng·h/mL
AUC(0-t) at 96 h [24]: 54 ng·h/mL
Tmax [25]: 0.25 h
IC50 [26]: 37 µM
Papp [27]: 0.488 ×10⁻⁶ cm/s
Activity [28]: Non-toxic
EC90 [29]: 0.04 µM
Cmax [30]: 36 ng/mL
Drug uptake [31]: 8.72 ng/g

CC(C)OC(=O)[C@H](C)NP(=O)(OC[C@H]1O[C@@H](n2ccc(=O)[nH]c2=O)[C@](C)(F)[C@@H]1O)Oc1ccccc1 (stereo partly drawn)
Activity [1]: Non-toxic
Activity [2]: Non-toxic
Activity [3]: Non-toxic
half-life at 100 µM [4]: 0.57 h
half-life at 50 ug/mL [5]: 22 h
Cmax [6]: 1934 ng/g
IC50 [7]: > 50 µM
AUC [9]: 18080 ng·h/g
AUC(0-t) at 96 h [32]: 86 ng·h/mL
Activity [10]: Non-toxic
Tmax [11]: 4 h
Drug uptake [33]: 57 ng/g
Cmax [12]: 33 ng/mL
Tmax [13]: 1 h
Activity [14]: Non-toxic
AUC(0-inf) [34]: 170 ng·h/mL
Drug uptake [15]: 10560 ng/g
AUC [16]: 16796 ng·h/g
inhibition at 50 µM [18]: 25.9%
Drug uptake [19]: 177 ng/g
Activity [20]: Non-toxic
Activity [21]: Non-toxic
Activity [22]: Non-toxic
AUC(0-inf) [23]: 6900 ng·h/mL
AUC(0-t) at 96 h [24]: 6890 ng·h/mL
Tmax [25]: 0.5 h
IC50 [26]: > 50 µM
Papp [27]: 0.046 ×10⁻⁶ cm/s
Activity [28]: Non-toxic
EC90 [29]: 0.52 µM
Cmax [30]: 6180 ng/mL
Drug uptake [31]: 612 ng/g
